# Active and inactive are the calls of the source. The rule behind the calls is not given here.
# Experiments:
# [1] = system: HT-29; experiment: Induction of apoptosis in human HT-29 cells assessed as increase in accumulation at sub-G1 phase at 1 uM after 48 hrs by flow cytometry; assay type: functional
# How it was run: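 HT-29 cells were exposed to vehicle or 1, 5 or 10 μM compound for 6, 12, 24 or 48 h. Floating and attached cells were collected, fixed in 70% ethanol and treated with 0.1% Triton X-100. They were stained with PI at 50 μg/mL plus RNaseA at 50 μg/mL for 30 min at room temperature in the dark. FL2 DNA content was read on 10000 cells by flow cytometry. The sub-G1 fraction was taken as apoptotic.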
# [2] = system: HT-29; experiment: Induction of apoptosis in human exponentially growing HT-29 cells; assay type: functional, cell-based; details: TDE = time-dependent effect
# [3] = system: SK-OV-3; experiment: Induction of apoptosis in human SKOV3 cells assessed as morphological changes at 0.25 ug/mL after 24 hrs by immunostaining; assay type: functional, cell-based
# How it was run: (§1)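 SKOV3 and HT-29 cells were treated with 0.25 or 5 μg/mL for 24 h. Cell morphology was assessed by microscopy after fixation in 4% formaldehyde and Hoechst 33342 staining (10 μg/mL), against an untreated control.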
# [4] = system: HT-29; experiment: Induction of apoptosis in human HT-29 cells assessed as morphological changes at 5 ug/mL after 24 hrs by immunostaining; assay type: functional, cell-based; how it was run: as §1
# [5] = system: SK-OV-3; experiment: Induction of apoptosis in human SKOV3 cells assessed as apoptotic cells at 10 ug/mL after 24 hrs by annexin V/propidium iodide-based flow cytometry; assay type: functional
# How it was run: (§2)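 SKOV-3 or HT-29 cells (1-5 × 10^6 cells/mL) were incubated with 0, 5 or 10 μg/mL compound for 24 h. They were then washed and stained with EGFP-Annexin V/PI and analysed immediately by flow cytometry. Annexin V+/PI− cells were scored as apoptotic; PI-permeant cells were scored as necrotic.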
# [6] = system: HT-29; experiment: Induction of apoptosis in human HT-29 cells assessed as apoptotic cells at 5 ug/mL after 24 hrs by annexin V/propidium iodide-based flow cytometry; assay type: functional; how it was run: as §2
# [7] = system: HT-29; experiment: Antitumor activity against human HT-29 cells xenografted in athymic BALB/c nude mouse at 75 mg/kg, ip for 10 days measured after 30 days relative to placebo control; assay type: functional; details: route intraperitoneal
# How it was run: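 Female athymic BALB/c nude mice (35-40 days old, 18-22 g). HT-29 tumours first grown from 1 × 10^7 cells injected s.c. in the axillary fossa, then excised and transplanted. Treatment started at 100-300 mm3. Groups of n=6 were dosed i.p. daily in 400 μL: saline for 10 days, 5 mg/kg for 2 days, or 75/150 mg/kg for 10 days. Caliper volume was V=1/2·a·b². Values are relative to start volume, compared with placebo by Student's t test, and mice were killed on day 30.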
# [8] = system: Mus musculus; experiment: Toxicity in athymic BALB/c nude mouse xenografted with human HT-29 cells assessed as change in body weight at 75 mg/kg, ip for 10 days measured after 30 days; assay type: organism-based; parameters: dose 75 mg/kg, route intraperitoneal; details: in vivo, 720 h
# How it was run: (§3)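 Nude mouse HT-29 xenograft model as above: female athymic BALB/c, 18-22 g, n=6 per group. Dosing was i.p. daily in 400 μL for 10 consecutive days at 75 or 150 mg/kg, with saline controls. Body weight and tumour volume were recorded every 4 days, and the study ended on day 30. Weights were compared with controls by Student's t test.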
# [9] = system: Mus musculus; experiment: Toxicity in athymic BALB/c nude mouse xenografted with human HT-29 cells assessed as change in body weight at 150 mg/kg, ip for 10 days measured after 30 days; assay type: organism-based; parameters: dose 150 mg/kg, route intraperitoneal; details: in vivo, 720 h; how it was run: as §3
# [10] = system: AGS; experiment: Cytotoxicity against human AGS cells expressing wild type p53 after 48 hrs by SRB assay; assay type: functional, cell-based
# How it was run: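 Cell lines came from CCRC, Taiwan. Cells were seeded at about 5 × 10^3 per well and left overnight. They were then given serum-free medium containing 0-10 μM compound (0.08-10 μM serial dilutions) for 48 h at 37 °C. Cells were fixed with TCA (10% final), stained with SRB (0.4% final), and the dye was dissolved in 10 mM Tris with A515 read. IC50 was taken from a fitted log concentration-response curve.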
# [11] = system: K562; experiment: Cytotoxicity against p53-deficient human K562 cells after 48 hrs by SRB assay; assay type: functional, cell-based; details: K562, 48 h
# [12] = system: HT-29; experiment: Cytotoxicity against human HT-29 cells assessed as inhibition of anchorage-dependent colony formation at 5 uM after 14 days; assay type: functional, cell-based
# How it was run: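 HT-29 cells were plated at 500 per well and allowed to attach for 24 h. They were then exposed continuously to compound or DMSO for 14 days, with medium replaced every 72 h. Colonies were fixed in 1% formaldehyde/PBS and stained with 0.1% crystal violet.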
smiles,measurement,setting,value
CCn1cc(-c2nc3ccc([N+](=O)[O-])cc3o2)c(=O)c2cc(F)c(N3CCNC(C)C3)c(F)c21 (stereo not drawn),Activity,[1],35.5%
same,Activity,[2],tde
same,Activity,[3],Active
same,Activity,[4],Active
same,Activity,[5],13.6%
same,Activity,[6],23.5%
same,Activity,[7],52%
same,Activity,[8],Non-toxic
same,Activity,[9],Non-toxic
same,GI50,[10],0.7 µM
same,IC50,[10],3.5 µM
same,IC50,[11],4.6 µM
same,Activity,[12],Active

# Reference: ChEMBL document CHEMBL1153527, “Discovery of a novel series of quinolone and naphthyridine derivatives as potential topoisomerase I inhibitors by scaffold modification” (J Med Chem, 2009)
